System: not listed separately
Assay: Metabolic stability in human liver S9 fraction assessed as compound remaining at 1 uM after 90 mins by HPLC/MS/MS
Type: ADME, subcellular
Settings: read-out: Stability
Method in brief: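 Liver S9 (human or monkey, 3 mg/mL protein, phosphate buffer) with test article at 1 or 10 μM final, pre-equilibrated about 2 min at 37 °C. Started with 1x NADPH regeneration system, sampled 0-90 min into 1% NH4OH in n-propanol. Held cold ≥48 h, centrifuged, C8 LC (water/isopropanol, 0.1% formic acid) with ESI-MS; 7-ethoxycoumarin as activity control.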

SMILES | remaining at 1.5 h, 1 µM
Nc1ccn(C[C@@H](CO)OCP(=O)(O)OCCCOCCCCCCCCCCCCCCC2CC2)c(=O)n1 | 88%
CCCCCCCCCCCCCCCCOCCCOP(=O)(O)CO[C@H](CO)Cn1ccc(N)nc1=O [BRINCIDOFOVIR] | 83.3%
CC(C)CCCCCCCCCCCCCCOCCCOP(=O)(O)CO[C@H](CO)Cn1cnc2c(N)ncnc21 | 91.3%
CCCCCCCCCCCCCCCCCCOC[C@@H](COP(=O)(O)CO[C@H](CO)Cn1ccc(N)nc1=O)OCc1ccccc1 | 92.3%

System: Ectromelia virus Moscow
Assay: Antiviral activity against Ectromelia virus Moscow infected in african green monkey BSC1 cells after 4 to 5 days by plaque reduction assay
Type: functional, organism-based
Settings: BSC-1

SMILES | EC50
CCCCCCCCCCCCCCCCOCCCOP(=O)(O)CO[C@H](CO)Cn1cnc2c(N)ncnc21 | 66 nM
Nc1ccn(C[C@@H](CO)OCP(=O)(O)OCCCOCCCCCCCCCCCCCCC2CC2)c(=O)n1 | 740 nM
CCCCCCCCCCCCCCCCOCCCOP(=O)(O)CO[C@H](CO)Cn1ccc(N)nc1=O [BRINCIDOFOVIR] | 125 nM
CC(C)CCCCCCCCCCCCCCOCCCOP(=O)(O)CO[C@H](CO)Cn1cnc2c(N)ncnc21 | 44 nM
CCCCCCCCCCCCCCCCCCOC[C@@H](COP(=O)(O)CO[C@H](CO)Cn1ccc(N)nc1=O)OCc1ccccc1 | 30 nM

System: not listed separately
Assay: Selectivity index, ratio of CC50 for human HFF cells to EC50 for Cowpox virus (Brighton Red)
Type: toxicity, cell-based
Settings: read-out: Ratio CC50/EC50

SMILES | selectivity ratio
CCCCCCCCCCCCCCCCOCCCOP(=O)(O)CO[C@H](CO)Cn1cnc2c(N)ncnc21 | 140
Nc1ccn(C[C@@H](CO)OCP(=O)(O)OCCCOCCCCCCCCCCCCCCC2CC2)c(=O)n1 | 112
CCCCCCCCCCCCCCCCOCCCOP(=O)(O)CO[C@H](CO)Cn1ccc(N)nc1=O [BRINCIDOFOVIR] | 125
CC(C)CCCCCCCCCCCCCCOCCCOP(=O)(O)CO[C@H](CO)Cn1cnc2c(N)ncnc21 | 285
CCCCCCCCCCCCCCCCCCOC[C@@H](COP(=O)(O)CO[C@H](CO)Cn1ccc(N)nc1=O)OCc1ccccc1 | 157

System: Liver
Type: ADME, subcellular, S9 fraction
Settings: rat, s9, 1.5 h, 10 µM

SMILES | Stability
CCCCCCCCCCCCCCCCOCCCOP(=O)(O)CO[C@H](CO)Cn1ccc(N)nc1=O [BRINCIDOFOVIR] | Stable

System: Liver
Type: ADME, subcellular, Cavia porcellus, S9 fraction
Settings: guinea pig, s9, 1.5 h, 1 µM

SMILES | Stability
CCCCCCCCCCCCCCCCOCCCOP(=O)(O)CO[C@H](CO)Cn1ccc(N)nc1=O [BRINCIDOFOVIR] | Stable

System: Liver
Assay: Metabolic stability in human liver S9 fraction assessed as compound disappearance at 1 uM after 90 mins by HPLC/MS/MS
Type: ADME, subcellular
Settings: s9, 1.5 h
Method in brief: (§1)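 Liver S9 fraction at 3 mg/mL protein in phosphate buffer, test article 1 μM or 10 μM final; 2 min equilibration at 37 °C, then reaction started with 1x NADPH regeneration system. Samples taken from time zero to 90 min into 1% ammonium hydroxide in N-propyl alcohol. Analysed by C8 HPLC with water/isopropyl alcohol (0.1% formic acid) gradient and ESI-MS. 7-Ethoxycoumarin run as positive control.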

SMILES | Stability
CCCCCCCCCCCCCCCCOCCCOP(=O)(O)CO[C@H](CO)Cn1ccc(N)nc1=O [BRINCIDOFOVIR] | Stable

System: not listed separately
Assay: Selectivity index, ratio of CC50 for african green monkey BSC1 cells to EC50 for Ectromelia virus Moscow
Type: toxicity, cell-based, BSC-1
Settings: read-out: Ratio CC50/EC50

SMILES | selectivity ratio
CCCCCCCCCCCCCCCCOCCCOP(=O)(O)CO[C@H](CO)Cn1cnc2c(N)ncnc21 | 1280
Nc1ccn(C[C@@H](CO)OCP(=O)(O)OCCCOCCCCCCCCCCCCCCC2CC2)c(=O)n1 | 100
CCCCCCCCCCCCCCCCOCCCOP(=O)(O)CO[C@H](CO)Cn1ccc(N)nc1=O [BRINCIDOFOVIR] | 202
CC(C)CCCCCCCCCCCCCCOCCCOP(=O)(O)CO[C@H](CO)Cn1cnc2c(N)ncnc21 | 266
CCCCCCCCCCCCCCCCCCOC[C@@H](COP(=O)(O)CO[C@H](CO)Cn1ccc(N)nc1=O)OCc1ccccc1 | 1100

System: Liver
Assay: Metabolic stability in human liver S9 fraction assessed as compound degradation at 10 uM after 90 mins by HPLC/MS/MS
Type: ADME, subcellular
Settings: s9, 1.5 h
Method in brief: as §1

SMILES | Stability
CCCCCCCCCCCCCCCCOCCCOP(=O)(O)CO[C@H](CO)Cn1cnc2c(N)ncnc21 | Stable
CC(C)CCCCCCCCCCCCCCOCCCOP(=O)(O)CO[C@H](CO)Cn1cnc2c(N)ncnc21 | Stable

System: Vaccinia virus
Assay: Antiviral activity against Vaccinia virus Copenhagen infected in human HFF cells after 3 days by plaque reduction assay
Type: functional, organism-based
Settings: Orthopoxvirus vaccinia, 72 h

SMILES | EC50
Nc1ccn(C[C@@H](CO)OCP(=O)(O)OCCCOCCCCCCCCCCCCCCC2CC2)c(=O)n1 | 300 nM
CC(C)CCCCCCCCCCCCCCOCCCOP(=O)(O)CO[C@H](CO)Cn1cnc2c(N)ncnc21 | 40 nM
CCCCCCCCCCCCCCCCCCOC[C@@H](COP(=O)(O)CO[C@H](CO)Cn1ccc(N)nc1=O)OCc1ccccc1 | 400 nM

System: Liver
Assay: Metabolic stability in human liver S9 fraction assessed as compound degradation at 1 uM after 90 mins by HPLC/MS/MS
Type: ADME, subcellular
Settings: s9, 1.5 h
Method in brief: as §1

SMILES | Stability
CCCCCCCCCCCCCCCCOCCCOP(=O)(O)CO[C@H](CO)Cn1cnc2c(N)ncnc21 | Stable
CC(C)CCCCCCCCCCCCCCOCCCOP(=O)(O)CO[C@H](CO)Cn1cnc2c(N)ncnc21 | Stable

System: not listed separately
Assay: Selectivity index, ratio of CC50 for human HFF cells to EC50 for Vaccinia virus Copenhagen
Type: toxicity, cell-based
Settings: read-out: Ratio CC50/EC50

SMILES | selectivity ratio
CCCCCCCCCCCCCCCCOCCCOP(=O)(O)CO[C@H](CO)Cn1cnc2c(N)ncnc21 | 280
Nc1ccn(C[C@@H](CO)OCP(=O)(O)OCCCOCCCCCCCCCCCCCCC2CC2)c(=O)n1 | 187
CCCCCCCCCCCCCCCCOCCCOP(=O)(O)CO[C@H](CO)Cn1ccc(N)nc1=O [BRINCIDOFOVIR] | 313
CC(C)CCCCCCCCCCCCCCOCCCOP(=O)(O)CO[C@H](CO)Cn1cnc2c(N)ncnc21 | 285
CCCCCCCCCCCCCCCCCCOC[C@@H](COP(=O)(O)CO[C@H](CO)Cn1ccc(N)nc1=O)OCc1ccccc1 | 118

System: Liver
Type: ADME, subcellular, S9 fraction
Settings: rat, s9, 1.5 h, 1 µM

SMILES | Stability
CCCCCCCCCCCCCCCCOCCCOP(=O)(O)CO[C@H](CO)Cn1ccc(N)nc1=O [BRINCIDOFOVIR] | Stable

System: BSC-1
Assay: (§2) Cytotoxicity against african green monkey BSC1 cells after 2 to 4 hrs by MTS assay
Type: cell-based
Settings: chlorocebus aethiops, bsc-1
Method in brief: (§3)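 BSC-1 cells (5000 per reaction) mixed with serial compound dilutions in DMEM/2% Fetal Clone II, without virus. At the set time point, MTS reagent added for 2-4 h and OD490 read. Viability taken relative to untreated cells; CC50 from concentration versus % viability plot.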

SMILES | CC50
CCCCCCCCCCCCCCCCOCCCOP(=O)(O)CO[C@H](CO)Cn1cnc2c(N)ncnc21 | 84700 nM
Nc1ccn(C[C@@H](CO)OCP(=O)(O)OCCCOCCCCCCCCCCCCCCC2CC2)c(=O)n1 | 74000 nM
CCCCCCCCCCCCCCCCOCCCOP(=O)(O)CO[C@H](CO)Cn1ccc(N)nc1=O [BRINCIDOFOVIR] | 25300 nM
CC(C)CCCCCCCCCCCCCCOCCCOP(=O)(O)CO[C@H](CO)Cn1cnc2c(N)ncnc21 | 11700 nM

System: not listed separately
Assay: as §2
Type: cell-based, BSC-1
Settings: chlorocebus aethiops, BSC1 cells
Method in brief: as §3

SMILES | CC50
CCCCCCCCCCCCCCCCCCOC[C@@H](COP(=O)(O)CO[C@H](CO)Cn1ccc(N)nc1=O)OCc1ccccc1 | 35000 nM

System: Liver
Type: ADME, subcellular, Cavia porcellus, S9 fraction
Settings: guinea pig, s9, 1.5 h, 10 µM

SMILES | Stability
CCCCCCCCCCCCCCCCOCCCOP(=O)(O)CO[C@H](CO)Cn1ccc(N)nc1=O [BRINCIDOFOVIR] | Stable

System: Liver
Assay: Metabolic stability in human liver S9 fraction assessed as compound disappearance at 10 uM after 90 mins by HPLC/MS/MS
Type: ADME, subcellular
Settings: s9, 1.5 h
Method in brief: as §1

SMILES | Stability
CCCCCCCCCCCCCCCCOCCCOP(=O)(O)CO[C@H](CO)Cn1ccc(N)nc1=O [BRINCIDOFOVIR] | Stable

System: HFF
Assay: Cytotoxicity against human HFF cells assessed as reduction in cell viability after 7 days by neutral red uptake assay
Type: cell-based
Settings: 168 h
Method in brief: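 Uninfected HFF cells seeded at 2.5×10^4/well and grown 24 h to monolayer. Medium replaced by MEM/2% FBS containing graded compound concentrations; 7 d incubation. Cells stained with 0.01% neutral red, absorbance at 540 nm; CC50 interpolated as 50% viability loss.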

SMILES | CC50
CCCCCCCCCCCCCCCCOCCCOP(=O)(O)CO[C@H](CO)Cn1cnc2c(N)ncnc21 | 2800 nM
Nc1ccn(C[C@@H](CO)OCP(=O)(O)OCCCOCCCCCCCCCCCCCCC2CC2)c(=O)n1 | 56000 nM
CCCCCCCCCCCCCCCCOCCCOP(=O)(O)CO[C@H](CO)Cn1ccc(N)nc1=O [BRINCIDOFOVIR] | 25000 nM
CC(C)CCCCCCCCCCCCCCOCCCOP(=O)(O)CO[C@H](CO)Cn1cnc2c(N)ncnc21 | 11400 nM
CCCCCCCCCCCCCCCCCCOC[C@@H](COP(=O)(O)CO[C@H](CO)Cn1ccc(N)nc1=O)OCc1ccccc1 | 47000 nM

System: not listed separately
Assay: Antiviral activity against Cowpox virus (Brighton Red) infected in human HFF cells after 3 days by plaque reduction assay
Type: functional, cell-based
Settings: 72 h

SMILES | EC50
CCCCCCCCCCCCCCCCOCCCOP(=O)(O)CO[C@H](CO)Cn1cnc2c(N)ncnc21 | 20 nM
Nc1ccn(C[C@@H](CO)OCP(=O)(O)OCCCOCCCCCCCCCCCCCCC2CC2)c(=O)n1 | 500 nM
CCCCCCCCCCCCCCCCOCCCOP(=O)(O)CO[C@H](CO)Cn1ccc(N)nc1=O [BRINCIDOFOVIR] | 200 nM
CC(C)CCCCCCCCCCCCCCOCCCOP(=O)(O)CO[C@H](CO)Cn1cnc2c(N)ncnc21 | 40 nM
CCCCCCCCCCCCCCCCCCOC[C@@H](COP(=O)(O)CO[C@H](CO)Cn1ccc(N)nc1=O)OCc1ccccc1 | 300 nM

Reference: ChEMBL document CHEMBL1772955, “Synthesis, metabolic stability and antiviral evaluation of various alkoxyalkyl esters of cidofovir and 9-(S)-[3-hydroxy-2-(phosphonomethoxy)propyl]adenine” (Bioorg Med Chem, 2011)
